From PubChem BioAssay
Activity calls are given as the source filed them.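 Rule for the calls, unless noted: active = inhibition at or above 50% relative to wild type and mutant plate controls; inactive = inhibition below 50%.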

Assay: inhibitors of larval lipid processing in zebrafish, primary screen, whole organism, PED6 fluorescence, gall bladder and intestine (AID 686;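 active = a full or partial loss of lipid-probe fluorescence in the fish gall bladder, intestine or both, judged by eye; inactive = no fluorescence loss, or compound toxic to the fish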;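 note: larvae 5 to 7 days old with five fish per well; signal comes from phospholipase A2 cleavage of quenched PED6 carried via bile; overnight exposure to compound and PED6 before scoring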)
Conditions: Zebrafish larvae PED6 lipid processing, fluorescence scoring; screened at 20 µM (by protocol)
Summary of the method: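 Doses: 20 µM single dose. Test system: live zebrafish larvae aged 5-7 days, whole organism. Quantity: five larvae per well. Measured by: By-eye fluorescence microscopy. Reagent: ingested quenched lipid PED6 at 100 nM. Read-out: visual per-well fluorescence inhibition score. Times: overnight exposure of larvae to compound plus PED6.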

SMILES | outcome
CCCCCOc1ccccc1C(=O)NCCCC(=O)O | inactive
Cc1cc(=O)oc(C)c1C(=O)Nc1ccc2nsnc2c1 | inactive
CCOC(=O)NC1(C(F)(F)F)C(=O)NC(C)=C1C#N (stereo not drawn) | inactive
CCc1cc(=O)oc2cc(C)c(CN3CCCC3)c(O)c12 | inactive
Cc1cc(Nc2ccc3ccccc3c2)n2ncnc2n1 | inactive
O=c1c2c3c(sc2n2cnnc2n1C1CCCCC1)CCC3 | inactive
Cc1cccc(-n2ncc3c(NCCN4CCOCC4)ncnc32)c1 | inactive
CCCCOC(=O)CSC1=C(C#N)C(c2ccc3c(c2)OCO3)CC(=O)N1 (stereo not drawn) | inactive
COC(=O)CSCC(=O)Nc1cc2c(cc1C(C)=O)OCO2 | inactive
Cc1c(C)[n+](=O)c2c(n1[O-])CCC2 | inactive
CC1CCN(c2ncnc3c2cnn3Cc2ccc(Cl)cc2)CC1 | inactive
Cc1cc(=O)oc(C)c1C(=O)n1nc(C)c2c1C[C@@H]1[C@H]2C1(C)C | inactive
Cc1cc(=O)oc(C)c1C(=O)NC1CC(C)(C)NC(C)(C)C1 | inactive
O=C(Oc1oc(-c2ccco2)nc1C=Nc1ccccc1)c1ccco1 | inactive
Cn1c(=O)c2c(nc(NCCCO)n2Cc2cccc(C(F)(F)F)c2)n(C)c1=O | inactive
Cc1ccc(Oc2nc3c(c(=O)n(Cc4ccccc4F)c(=O)n3C)n2C)cc1 | inactive
N#Cc1c(N)n(CCOC(=O)c2ccc(Cl)cc2)c2nc3ccccc3nc12 | inactive
CCCc1nnc(NC(=O)Nc2ccccc2OC)s1 | inactive
O=C(C1=C(O)C(=O)N(CCCN2CCOCC2)C1c1ccccn1)c1cc2ccccc2o1 (stereo not drawn) | inactive
COc1ccc(CCn2c(=N)c(C(=O)NCc3ccco3)cc3c(=O)n4ccccc4nc32)cc1OC | inactive

SMILES | outcome
O=C(c1ccccc1)n1c(=S)nc2ccccn21 | inactive
CCc1nc2n[nH]c(N)c2c2c1CCCC2 | inactive; toxic
O=c1c2ccccc2ncn1Cc1ccco1 | inactive
O=C(O)c1cc2sccc2s1 | inactive
CC(C)c1[nH]c(=O)c(C#N)c2c1CSC(C)(C)C2 | inactive
CC1(C)Cc2c(c(N3CCOCC3)nc3snc(Br)c23)CO1 | inactive
COc1ccc(C2C(C#N)=C(N)Oc3cc(C)n(CCN4CCOCC4)c(=O)c32)cc1OC (stereo not drawn) | inactive
Cc1ccc(N2C(=O)CC3(CC4C=CC3C4)C2=O)cc1 (stereo not drawn) | inactive
CCCc1cc(NCCN2CCOCC2)n2c(nc3ccccc32)c1C#N | inactive
CCN(CC)CCCN1C(=O)C(=O)/C(=C(/O)c2ccc(OC)cc2)C1c1ccco1 (stereo not drawn) | inactive
Cc1ccc(-n2ncc3c(NCCCOC(C)C)ncnc32)c(C)c1 | inactive
O=C(COc1ccc(-c2nnc(N3CCCCC3)c3ccccc23)cc1)N1CCCCC1 | inactive
CC(C(=O)N(C)C)N(C#N)c1nc(N(C)C)nc(N(C)C)n1 (stereo not drawn) | inactive
CC(C(=O)NC(=O)NCc1ccccc1)N1C(=O)c2ccccc2C1=O (stereo not drawn) | inactive
CCN(CC)CCN1C(=O)c2ccccc2NC1c1cc(OC)c(OC)c(OC)c1 (stereo not drawn) | inactive
O=C(NCc1ccccc1)/C(=N\O)c1ccccc1 | inactive
Cn1ncc2nc[nH]c(=O)c21 | inactive
Clc1ccc(-n2ncc3c(NCc4ccco4)ncnc32)cc1 | inactive
COC(=O)c1ccc(Cn2c(O)c(N=O)c3ccccc32)o1 | inactive

Assay: loss of swimming-algae plug formation – whole organism, Chlamydomonas reinhardtii, WT vs cilia-less mutant, absorbance, 96-well, primary screen (AID 463189);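 note: 0% = wild type cc124 cells in DMSO and 100% = ciliumless bld1 mutant cells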
Conditions: Chlamydomonas reinhardtii gravitaxis, OD600 absorbance, 2 days; at 10 µM; active compounds read high

SMILES | inhibition
CCCCCOc1ccccc1C(=O)NCCCC(=O)O | 32.4% (inactive)
Cc1cc(=O)oc(C)c1C(=O)Nc1ccc2nsnc2c1 | -6.75% (inactive)
CCOC(=O)NC1(C(F)(F)F)C(=O)NC(C)=C1C#N (stereo not drawn) | 23.5% (inactive)
CCc1cc(=O)oc2cc(C)c(CN3CCCC3)c(O)c12 | 3.29% (inactive)
Cc1cc(Nc2ccc3ccccc3c2)n2ncnc2n1 | -3.1% (inactive)
O=c1c2c3c(sc2n2cnnc2n1C1CCCCC1)CCC3 | 33.2% (inactive)
Cc1cccc(-n2ncc3c(NCCN4CCOCC4)ncnc32)c1 | 34% (inactive)
CCCCOC(=O)CSC1=C(C#N)C(c2ccc3c(c2)OCO3)CC(=O)N1 (stereo not drawn) | 4.75% (inactive)
COC(=O)CSCC(=O)Nc1cc2c(cc1C(C)=O)OCO2 | 22.6% (inactive)
Cc1c(C)[n+](=O)c2c(n1[O-])CCC2 | 38.1% (inactive)
CC1CCN(c2ncnc3c2cnn3Cc2ccc(Cl)cc2)CC1 | 4.22% (inactive)
Cc1cc(=O)oc(C)c1C(=O)n1nc(C)c2c1C[C@@H]1[C@H]2C1(C)C | -9.72% (inactive)
Cc1cc(=O)oc(C)c1C(=O)NC1CC(C)(C)NC(C)(C)C1 | 6.56% (inactive)
O=C(Oc1oc(-c2ccco2)nc1C=Nc1ccccc1)c1ccco1 | 38.4% (inactive)
Cn1c(=O)c2c(nc(NCCCO)n2Cc2cccc(C(F)(F)F)c2)n(C)c1=O | -3.98% (inactive)
Cc1ccc(Oc2nc3c(c(=O)n(Cc4ccccc4F)c(=O)n3C)n2C)cc1 | 11.6% (inactive)
N#Cc1c(N)n(CCOC(=O)c2ccc(Cl)cc2)c2nc3ccccc3nc12 | -2.92% (inactive)
CCCc1nnc(NC(=O)Nc2ccccc2OC)s1 | -5.69% (inactive)
O=C(C1=C(O)C(=O)N(CCCN2CCOCC2)C1c1ccccn1)c1cc2ccccc2o1 (stereo not drawn) | 23.5% (inactive)
COc1ccc(CCn2c(=N)c(C(=O)NCc3ccco3)cc3c(=O)n4ccccc4nc32)cc1OC | -2.16% (inactive)

SMILES | inhibition
O=C(c1ccccc1)n1c(=S)nc2ccccn21 | 3.62% (inactive)
CCc1nc2n[nH]c(N)c2c2c1CCCC2 | 2.25% (inactive)
O=c1c2ccccc2ncn1Cc1ccco1 | 14.3% (inactive)
O=C(O)c1cc2sccc2s1 | -3.38% (inactive)
CC(C)c1[nH]c(=O)c(C#N)c2c1CSC(C)(C)C2 | 14% (inactive)
CC1(C)Cc2c(c(N3CCOCC3)nc3snc(Br)c23)CO1 | 2.33% (inactive)
COc1ccc(C2C(C#N)=C(N)Oc3cc(C)n(CCN4CCOCC4)c(=O)c32)cc1OC (stereo not drawn) | 1.58% (inactive)
Cc1ccc(N2C(=O)CC3(CC4C=CC3C4)C2=O)cc1 (stereo not drawn) | -4.98% (inactive)
CCCc1cc(NCCN2CCOCC2)n2c(nc3ccccc32)c1C#N | -18.9% (inactive)
CCN(CC)CCCN1C(=O)C(=O)/C(=C(/O)c2ccc(OC)cc2)C1c1ccco1 (stereo not drawn) | -7.38% (inactive)
Cc1ccc(-n2ncc3c(NCCCOC(C)C)ncnc32)c(C)c1 | 39% (inactive)
O=C(COc1ccc(-c2nnc(N3CCCCC3)c3ccccc23)cc1)N1CCCCC1 | 34.6% (inactive)
CC(C(=O)N(C)C)N(C#N)c1nc(N(C)C)nc(N(C)C)n1 (stereo not drawn) | 26.6% (inactive)
CC(C(=O)NC(=O)NCc1ccccc1)N1C(=O)c2ccccc2C1=O (stereo not drawn) | -4.8% (inactive)
CCN(CC)CCN1C(=O)c2ccccc2NC1c1cc(OC)c(OC)c(OC)c1 (stereo not drawn) | 16.2% (inactive)
O=C(NCc1ccccc1)/C(=N\O)c1ccccc1 | -1.95% (inactive)
Cn1ncc2nc[nH]c(=O)c21 | 30.9% (inactive)
Clc1ccc(-n2ncc3c(NCc4ccco4)ncnc32)cc1 | 45.5% (inactive)
COC(=O)c1ccc(Cn2c(O)c(N=O)c3ccccc32)o1 | -9.22% (inactive)
